Consider 16 compounds from ChEMBL document CHEMBL3867462, “Synthesis and in vitro antikinetoplastid activity of polyamine-hydroxybenzotriazole conjugates” (Bioorg Med Chem, 2017).

SMILES strings stand for the structures.

The subject of data set [1] is Leishmania donovani. Kind of data set: Antileishmanial against of Leishmania donovani LV9 intramacrophage amastigotes infected in mouse RAW 264.7 cells after 48 hrs by SYBR1 green-based qPCR analysis. Type of data set: functional, cell-based. The following applies: LV9, RAW264.7, 48 h.
The subject of data set [2] is Leishmania donovani. Kind of data set: Antileishmanial against of Leishmania donovani LV9 axenic amastigotes after 72 hrs by SYBR1 green-based qPCR analysis. Type of data set: functional. The following applies: LV9, 72 h. Summed up: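 Axenic amastigotes were grown at 37 °C under 5% CO2, in medium at pH 5.5 containing glucose, glutamine, trypticase peptone, haemin and 20% FBS. Parasite load was read by SYBR green I fluorescence in a qPCR instrument and converted against a standard range of known parasite densities.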

Data set [3] is described as follows: Cytotoxicity against mouse RAW264.7 cells assessed as cell growth inhibition after 72 hrs by Alamar blue dye-based assay. Type of data set: toxicity. The method in brief: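 RAW 264.7 cells in DMEM with 10% heat-inactivated FBS were seeded at 5×10³ cells/well and incubated 24 h at 37 °C, 5% CO2. The medium was then replaced with fresh DMEM containing compound.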
Background: Alamar Blue is a resazurin reagent that responds to reducing activity.

For data set [4], the system named is Trypanosoma brucei gambiense. Kind of data set: Antitrypanosomal against bloostream forms of Trypanosoma brucei gambiense FeoITMAP/1893 trypomastigotes after 72 hrs in the dark by resazurin assay. Type of data set: functional. The settings on record: FeoITMAP/1893, 72 h. The method in brief:
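Bloodstream trypanosomes were seeded at 4×10⁴/mL with compound dilutions in supplemented medium containing NaHCO3, hypoxanthine, bathocuproine, thymidine and 2-mercaptoethanol. Incubation was 72 h.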

Data set [5] in a line: Selectivity index, ratio of CC50 for mouse RAW 264.7 cells to IC50 for Trypanosoma brucei gambiense FeoITMAP/1893 trypomastigotes. The class given is functional. Summed up:
(§1)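 Selectivity index is the CC50 on RAW 264.7 cells divided by the IC50 on the parasite.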

Data set [6] in a line: Selectivity index, ratio of CC50 for mouse RAW 264.7 cells to IC50 for Leishmania donovani LV9 intramacrophage amastigotes infected in mouse RAW 264.7 cells. The class given is functional. Summed up: as §1
Data set [7] is described as follows: Selectivity index, ratio of CC50 for mouse RAW 264.7 cells to IC50 for Leishmania donovani LV9 axenic amastigotes. Type of data set: functional. Summed up: as §1
Data set [8] can be described thus: Mixed-type inhibition of Trypanosoma brucei TryR assessed as enzyme-inhibitor complex using TS2 as substrate in presence of NADPH by Lineweaver-Burk plot analysis. The method in brief:
(§2)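 Recombinant T. brucei TryR activity was followed as NADPH consumption at 340 nm with TS2 concentration varied, at 0, 10 and 40 µM inhibitor. Inhibition type and inhibitor constant were derived from Lineweaver–Burk plots.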

For a further data set, the system named is Trypanosoma brucei. The data set is described as follows: Inhibition of Trypanosoma brucei TryR using TS2 as substrate at 40 uM in presence of NADPH by spectrophotometric analysis. The method in brief:
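Recombinant T. brucei TryR was screened with inhibitor at 40 µM in assay buffer containing 5% DMSO, at 40 or 100 µM TS2. Activity was followed as NADPH consumption at 340 nm and reported as percent inhibition against DMSO-matched controls.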

A short description of data set [9]: Mixed-type inhibition of Trypanosoma brucei TryR assessed as enzyme-substrate-inhibitor complex using TS2 as substrate in presence of NADPH by Lineweaver-Burk plot analysis. Summed up:
as §2

In general, IC50 refers to the concentration needed to halve the response being measured. A low value points to greater potency in that assay. What is called CC50 is the concentration that lowers cell viability or growth by half. On to `CC(C)(C)OC(=O)NCCCCNC(=O)COn1nnc2ccccc21`, for which the IC50 (in the data set with Leishmania donovani [1]; in the data set with Leishmania donovani [2]; in data set [4]) was more than 100 µM each time. In addition, the half-maximal cytotoxic concentration (CC50) at 72 h in data set [3] is more than 100 µM.
In the case of `CC(C)(C)OC(=O)NCCCN(CCCCNC(=O)COn1nnc2ccccc21)C(=O)OC(C)(C)C`, the results for the IC50 (in the data set on Leishmania donovani [1]; in the data set on Leishmania donovani [2]; in data set [4]) were 41.4 µM, more than 100 µM and 2 µM, respectively. The “Ratio CC50/IC50” value is on record as 50 in data set [5] and 2 in [6]. For the same compound, the CC50 at 72 h in data set [3] was more than 100 µM.
In the case of `CCCCCCCCCCCCCCCCOP(=O)([O-])OCC[N+](C)(C)C` [MILTEFOSINE], the IC50 stood at 1.5 µM in the data set on Leishmania donovani [1] and 1.9 µM in the data set with Leishmania donovani [2]. Besides, the 50% cytotoxic concentration (CC50) at 72 h in data set [3] was more than 100 µM.
In the case of `O=C(O)COn1nnc2ccccc21`, the IC50 (with Leishmania donovani [1]; with Leishmania donovani [2]; in data set [4]) was more than 100 µM throughout. Moreover, the CC50 at 72 h in data set [3] is more than 100 µM.
`Cl.Cl.NCCCNCCCCNC(=O)COn1nnc2ccccc21`: the “Ratio CC50/IC50” value was 9 in data set [7] and 3 in data set [5]. In addition, the figures for the IC50 (with Leishmania donovani [1]; in the data set with Leishmania donovani [2]; in data set [4]) were more than 100 µM, more than 100 µM and 38.7 µM, respectively. Besides, in data set [3], the CC50 at 72 h was more than 100 µM.
Take `CC(C)(C)OC(=O)NCCCCN(CCCNC(=O)COn1nnc2ccccc21)C(=O)OC(C)(C)C`: the “Ratio CC50/IC50” value in [7] is 1.6; in data set [5] it was 85; in [6] it was 1. For the same compound, the IC50 with Leishmania donovani [1] stood at 67.8 µM; with Leishmania donovani [2] it was 60.5 µM; in data set [4], 1.2 µM. For the same compound, the CC50 at 72 h in data set [3] is more than 100 µM.
For the compound `CC(C)(C)OC(=O)NCCCCN(CCCNC(=O)OC(C)(C)C)C(=O)COn1nnc2ccccc21`, the results for the “Ratio CC50/IC50” value in data set [7], in data set [5] and in data set [6] were 1, 4 and 4, respectively. The values for the IC50 (in the data set with Leishmania donovani [1]; in the data set with Leishmania donovani [2]; in data set [4]) were 3.1 µM, 11.5 µM and 3.2 µM, respectively. Further, the half-maximal cytotoxic concentration (CC50) at 72 h in [3] came to 12.5 µM.
Regarding `CC(C)(C)OC(=O)NCCCNC(=O)COn1nnc2ccccc21`, the half-inhibitory concentration (IC50) in the data set on Leishmania donovani [1] was 56.7 µM; with Leishmania donovani [2], more than 100 µM; in data set [4], 28.8 µM. In addition, the “Ratio CC50/IC50” value amounted to 3 in data set [5] and 2 in data set [6]. Further, the CC50 at 72 h in data set [3] is more than 100 µM.
`N=C(N)c1ccc(OCCCCCOc2ccc(C(=N)N)cc2)cc1` [PENTAMIDINE]: the 50% cytotoxic concentration (CC50) at 72 h in data set [3] is more than 100 µM. This compound also registered an IC50 in data set [4] of 0.0021 µM.
Regarding `Cl.Cl.NCCCCN(CCCN)C(=O)COn1nnc2ccccc21`, the IC50 was 23.4 µM with Leishmania donovani [1], more than 100 µM in the data set with Leishmania donovani [2] and 25.3 µM in data set [4]. Besides, the “Ratio CC50/IC50” value in data set [5] and in data set [6] was 4 throughout. Moreover, the CC50 at 72 h in [3] was more than 100 µM.
For `Cl.Cl.Cl.NCCCNCCCCNCCCNC(=O)COn1nnc2ccccc21`, the “Ratio CC50/IC50” value in [7] was 9; in data set [5], 7; in data set [6] it was 3. For the same compound, the IC50 with Leishmania donovani [1] came to 38.6 µM; with Leishmania donovani [2], 10.9 µM; in data set [4] it was 13.8 µM. The half-maximal cytotoxic concentration (CC50) at 72 h in data set [3] was more than 100 µM.
Take `CC(C)(C)OC(=O)NCCCN(CCCCN(CCCNC(=O)COn1nnc2ccccc21)C(=O)OC(C)(C)C)C(=O)OC(C)(C)C`: the figures for the “Ratio CC50/IC50” value in data set [7], in data set [5] and in data set [6] were 1.4, 10 and 1, respectively. Further, the IC50 with Leishmania donovani [1] worked out at 34.7 µM; in the data set on Leishmania donovani [2] it was 27 µM; in data set [4] it was 3.5 µM. The CC50 at 72 h in [3] worked out at 37.4 µM.
In the case of `Cl.NCCCNC(=O)COn1nnc2ccccc21`, the IC50 in the data set on Leishmania donovani [1] is 29.5 µM; with Leishmania donovani [2], more than 100 µM; in data set [4] it was more than 100 µM. Also, the CC50 at 72 h in data set [3] was more than 100 µM. The “Ratio CC50/IC50” value in [6] was found to be 3.
Consider `NCCCCNCCCN` [SPERMIDINE], for which the “Ratio CC50/IC50” value was 12 in data set [7] and 29 in data set [5]. The half-maximal inhibitory concentration (IC50) is more than 100 µM with Leishmania donovani [1], 8.3 µM in the data set on Leishmania donovani [2] and 3.3 µM in [4]. Moreover, the 50% cytotoxic concentration (CC50) at 72 h in data set [3] is more than 100 µM.
Turning to `Cl.NCCCCNC(=O)COn1nnc2ccccc21`, the IC50 is more than 100 µM in the data set on Leishmania donovani [1], more than 100 µM with Leishmania donovani [2] and 9.5 µM in [4]. The “Ratio CC50/IC50” value in data set [5] worked out at 11. In data set [3], the CC50 at 72 h was more than 100 µM.
For orientation: Ki means a dissociation constant, usually derived from enzyme kinetics or from competition with a known ligand. Broadly, the inhibition is the percentage by which the read-out fell short of the control. Consider `Cl.Cl.NCCCCNCCCNC(=O)COn1nnc2ccccc21`, for which the entries for the “Ratio CC50/IC50” value in data set [7] and in data set [5] were 1.5 and 1, respectively. The Ki in data set [8] was 6.7 µM; in [9] it was 16.8 µM. In addition, the values for the IC50 (in the data set with Leishmania donovani [1]; in the data set on Leishmania donovani [2]; in data set [4]) were more than 100 µM, more than 100 µM and 72 µM, respectively. Also, the inhibition in the data set with Trypanosoma brucei is 80%. In addition, the CC50 at 72 h in data set [3] is more than 100 µM.
